For one compound, inhibition and Activity results are on record in ChEMBL document CHEMBL5674890, “Selective inhibition of CBP/p300 HAT by A-485 results in suppression of lipogenesis and hepatic gluconeogenesis” (Cell Death Dis, 2020).

The source made the active and inactive calls. No cut-off for these calls is given here.

Test [1] deals with Mus musculus. The test can be described thus: Inhibition of lipogenesis in C57BL/6 mouse supplemented with normal chow diet assessed as decrease in ACC protein expression at 20 mg/kg/day, ip administered for 1 week measured by western blot analysis. In kind it is functional, organism-based. Particulars: time 1.0 weeks. An outline of the steps:
(§1)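 Eight-week-old male C57BL/6 mice on normal chow were given 20 mg·kg−1·day−1 ip daily for 7 days or vehicle. Epididymal WAT was collected. Lipogenic, adipogenic and fatty-acid-oxidation transcripts were quantified by Trizol extraction and SYBR Green RT-qPCR. FAS, ACC, PPARγ and C/EBPα protein were assessed by western blot. n = 5–9; mean ± SEM.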

The test system of test [2] is Hepatocyte. The experiment in a line: Inhibition of lipogenesis in mouse primary hepatocytes assessed as decrease in FAS protein expression at 3 uM in presence of 100 nM insulin and 5 to 25 mM glucose measured after 18 hrs by western blot analysis. Format: functional, cell-based.
For test [3], the system named is Mus musculus. The experiment in a line: Anti-obesity activity in C57BL/6 mouse supplemented with normal chow diet assessed as effect on random blood glucose at 20 mg/kg/day, ip administered for 1 week. Format: functional, organism-based. As to conditions: time 1.0 weeks. The gist of the method:
(§2)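 8-week-old male C57BL/6 mice on normal chow, ip 20 mg·kg−1·day−1 for 7 days. Blood glucose measured randomly fed or after 6 h or 16 h fasting, as the line states. Mean ± SEM, n = 5–9.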

The subject of test [4] is Hepatocyte. The experiment in a line: Inhibition of glucogenesis in mouse primary hepatocytes stimulated with 100 uM 8-Br-cAMP assessed as decrease in C/EBPalpha mRNA expression at 3 uM measured after 8 hrs by RT-qPCR assay. In kind it is functional, cell-based. An outline of the steps: (§3)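 Primary mouse hepatocytes treated with 3 μM compound and 100 μM 8-Br-cAMP for 8 h. Trizol RNA, SYBR Green RT-qPCR of the named transcript. Mean ± SEM, three independent experiments.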

Test [5] relates to Mus musculus. The test can be described thus: Inhibition of lipogenesis in C57BL/6 mouse supplemented with normal chow diet assessed as decrease in SREBP-1c mRNA expression at 20 mg/kg/day, ip administered for 1 week measured by RT-qPCR assay. Format: functional, organism-based. As to conditions: time 1.0 weeks. An outline of the steps: as §1
The target in test [6] is CREB-binding protein/Histone acetyltransferase p300 (Homo sapiens) (UniProt Q09472+Q92793). The test can be described thus: Inhibition of CBP/p300 in mouse primary hepatocytes stimulated with 100 uM 8-Br-cAMP assessed as decrease in half-life of endogenous FOXO1 at 3 uM in presence of 10 ug/ml cycloheximide. Particulars: Primary hepatocyte. Format: cell-based. The gist of the method:
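Primary mouse hepatocytes in 100 μM 8-Br-cAMP treated with 3 μM compound and 10 μg/ml cycloheximide for the indicated times. Endogenous FOXO1 immunoblotted; band intensity quantified. Three independent experiments.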

For test [7], the system named is Adipocyte. The test can be described thus: Inhibition of lipogenesis in mouse adipocytes isolated stromal vascular cells assessed as decrease in C/EBPalpha mRNA expression measured after 24 hrs by RT-qPCR assay. In kind it is functional, cell-based. An outline of the steps:
(§4)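 Stromal vascular cells from inguinal WAT of C57BL/6 mice, grown in DMEM/F12 + 10% FBS at 37 °C, 10% CO2. At confluence, induced 48 h with 5 μg/ml insulin, 1 μM dexamethasone, 0.5 mM isobutylmethylxanthine, then 6 days in 5 μg/ml insulin; fully differentiated day 8. Mature adipocytes exposed to inhibitor 24 h. Total RNA by Trizol, SYBR Green RT-qPCR; protein by western blot.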

For test [8], the system named is Hepatocyte. The test can be described thus: Inhibition of glucogenesis in mouse primary hepatocytes stimulated with 100 uM 8-Br-cAMP assessed as effect on PGC1alpha mRNA expression at 3 uM measured after 8 hrs by RT-qPCR assay. Format: functional, cell-based. An outline of the steps: as §3
Test [9] deals with Mus musculus. The experiment in a line: Inhibition of lipogenesis in C57BL/6 mouse supplemented with high-fat diet assessed as decrease in LPL mRNA expression at 20 mg/kg/day, ip administered for 1 week measured measured by RT-qPCR assay. In kind it is functional, organism-based. As to conditions: time 1.0 weeks. The gist of the method:
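Male C57BL/6 mice were fed high-fat diet for 14 weeks from 5 weeks of age, then injected ip with 20 mg·kg−1·day−1 for 7 days or given vehicle. Epididymal and inguinal WAT were weighed, examined by H&E, and analysed. Transcripts were measured by Trizol/SYBR Green RT-qPCR; proteins by western blot. n = 5–9; mean ± SEM.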

Test [10] relates to Adipocyte. The experiment in a line: Inhibition of lipogenesis in mouse adipocytes isolated stromal vascular cells assessed as decrease in SREBP-1c mRNA expression measured after 24 hrs by RT-qPCR assay. In kind it is functional, cell-based. An outline of the steps: as §4
Test [11] has as its system Adipocyte. The experiment in a line: Inhibition of lipogenesis in mouse adipocytes isolated stromal vascular cells assessed as decrease in SCD1 mRNA expression measured after 24 hrs by RT-qPCR assay. In kind it is functional, cell-based. The gist of the method:
as §4

The test system of test [12] is Mus musculus. The experiment in a line: Inhibition of lipogenesis in C57BL/6 mouse supplemented with normal chow diet assessed as decrease in FAS protein expression at 20 mg/kg/day, ip administered for 1 week measured by western blot analysis. Particulars: time 1.0 weeks. Format: functional, organism-based. An outline of the steps: as §1
The test system of test [13] is Adipocyte. The test can be described thus: Inhibition of lipogenesis in mouse adipocytes isolated stromal vascular cells assessed as decrease in DGAT2 mRNA expression measured after 24 hrs by RT-qPCR assay. In kind it is functional, cell-based. An outline of the steps: as §4
The species named for test [14] is Mus musculus. The test can be described thus: Inhibition of glucogenesis in mouse assessed as decrease in hepatic FOXO1 protein expression measured by western blot analysis. In kind it is functional, organism-based. An outline of the steps: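 Livers from vehicle- or treated mice (ip 20 mg·kg−1·day−1 for 7 days) homogenized in lysis buffer; FOXO1 and C/EBPα analysed by western blot.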

Test [15] concerns Mus musculus. The test can be described thus: Inhibition of lipogenesis in C57BL/6 mouse supplemented with normal chow diet assessed as effect on ACO mRNA expression at 20 mg/kg/day, ip administered for 1 week measured by RT-qPCR assay. Format: functional, organism-based. Particulars: time 1.0 weeks. The gist of the method:
as §1

The test system of test [16] is HepG2. The test can be described thus: Inhibition of glucogenesis in human HepG2 cells stimulated with 8-Br-cAMP at 3 uM assessed as effect on change in TORC2/CREB interaction measured by coimmunoprecipitation analysis. Format: functional, cell-based. The gist of the method:
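HepG2 cells treated with 3 μM compound. CREB association with CBP and TORC2 assessed by coimmunoprecipitation (antibody 2 h, protein A/G beads overnight at 4 °C) and western blot.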

Test [17] concerns Hepatocyte. The experiment in a line: Inhibition of lipogenesis in mouse primary hepatocytes assessed as increase in MCAD mRNA expression at 3 uM in presence of 100 nM insulin and 5 to 25 mM glucose measured after 18 hrs by RT-qPCR assay. Format: functional, cell-based. The gist of the method: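 Primary hepatocytes isolated from C57BL/6 mice by two-step perfusion. Cells incubated 18 h with 3 μM inhibitor, with 0 or 100 nM insulin and 5 or 25 mM glucose. Transcripts quantified by SYBR Green RT-qPCR after Trizol RNA extraction; proteins by western blot of lysates. Mean ± SEM.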

Test [18] concerns Mus musculus. The experiment in a line: Anti-obesity activity in C57BL/6 mouse supplemented with high fat diet assessed as effect on total lean mass at 20 mg/kg/day, ip administered for 1 week. In kind it is functional, organism-based. Particulars: time 1.0 weeks. An outline of the steps: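 Male C57BL/6 mice fed high-fat diet for 14 weeks from 5 weeks of age, then ip 20 mg·kg−1·day−1 for 7 days. Body weight, EchoMRI lean/fat mass, and random or 16 h-fasted blood glucose recorded, as the line states.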

Test [19] relates to Mus musculus. The experiment in a line: Anti-obesity activity in 16 hrs fasted C57BL/6 mouse supplemented with normal chow diet assessed as decrease in fasting blood glucose at 20 mg/kg/day, ip administered for 1 week. Format: functional, organism-based. Particulars: time 1.0 weeks. An outline of the steps: as §2
Test [20] deals with Mus musculus. The experiment in a line: Inhibition of lipogenesis in C57BL/6 mouse supplemented with normal chow diet assessed as decrease in LPL mRNA expression at 20 mg/kg/day, ip administered for 1 week measured measured by RT-qPCR assay. In kind it is functional, organism-based. Particulars: time 1.0 weeks. An outline of the steps:
as §1

The test system of test [21] is Mus musculus. The test can be described thus: Inhibition of lipogenesis in C57BL/6 mouse supplemented with normal chow diet assessed as decrease in C/EBPalpha mRNA expression at 20 mg/kg/day, ip administered for 1 week measured measured by RT-qPCR assay. In kind it is functional, organism-based. As to conditions: time 1.0 weeks. An outline of the steps:
as §1

CREB-binding protein/Histone acetyltransferase p300 (Homo sapiens), sequence (Q09472 whole entry, looked up): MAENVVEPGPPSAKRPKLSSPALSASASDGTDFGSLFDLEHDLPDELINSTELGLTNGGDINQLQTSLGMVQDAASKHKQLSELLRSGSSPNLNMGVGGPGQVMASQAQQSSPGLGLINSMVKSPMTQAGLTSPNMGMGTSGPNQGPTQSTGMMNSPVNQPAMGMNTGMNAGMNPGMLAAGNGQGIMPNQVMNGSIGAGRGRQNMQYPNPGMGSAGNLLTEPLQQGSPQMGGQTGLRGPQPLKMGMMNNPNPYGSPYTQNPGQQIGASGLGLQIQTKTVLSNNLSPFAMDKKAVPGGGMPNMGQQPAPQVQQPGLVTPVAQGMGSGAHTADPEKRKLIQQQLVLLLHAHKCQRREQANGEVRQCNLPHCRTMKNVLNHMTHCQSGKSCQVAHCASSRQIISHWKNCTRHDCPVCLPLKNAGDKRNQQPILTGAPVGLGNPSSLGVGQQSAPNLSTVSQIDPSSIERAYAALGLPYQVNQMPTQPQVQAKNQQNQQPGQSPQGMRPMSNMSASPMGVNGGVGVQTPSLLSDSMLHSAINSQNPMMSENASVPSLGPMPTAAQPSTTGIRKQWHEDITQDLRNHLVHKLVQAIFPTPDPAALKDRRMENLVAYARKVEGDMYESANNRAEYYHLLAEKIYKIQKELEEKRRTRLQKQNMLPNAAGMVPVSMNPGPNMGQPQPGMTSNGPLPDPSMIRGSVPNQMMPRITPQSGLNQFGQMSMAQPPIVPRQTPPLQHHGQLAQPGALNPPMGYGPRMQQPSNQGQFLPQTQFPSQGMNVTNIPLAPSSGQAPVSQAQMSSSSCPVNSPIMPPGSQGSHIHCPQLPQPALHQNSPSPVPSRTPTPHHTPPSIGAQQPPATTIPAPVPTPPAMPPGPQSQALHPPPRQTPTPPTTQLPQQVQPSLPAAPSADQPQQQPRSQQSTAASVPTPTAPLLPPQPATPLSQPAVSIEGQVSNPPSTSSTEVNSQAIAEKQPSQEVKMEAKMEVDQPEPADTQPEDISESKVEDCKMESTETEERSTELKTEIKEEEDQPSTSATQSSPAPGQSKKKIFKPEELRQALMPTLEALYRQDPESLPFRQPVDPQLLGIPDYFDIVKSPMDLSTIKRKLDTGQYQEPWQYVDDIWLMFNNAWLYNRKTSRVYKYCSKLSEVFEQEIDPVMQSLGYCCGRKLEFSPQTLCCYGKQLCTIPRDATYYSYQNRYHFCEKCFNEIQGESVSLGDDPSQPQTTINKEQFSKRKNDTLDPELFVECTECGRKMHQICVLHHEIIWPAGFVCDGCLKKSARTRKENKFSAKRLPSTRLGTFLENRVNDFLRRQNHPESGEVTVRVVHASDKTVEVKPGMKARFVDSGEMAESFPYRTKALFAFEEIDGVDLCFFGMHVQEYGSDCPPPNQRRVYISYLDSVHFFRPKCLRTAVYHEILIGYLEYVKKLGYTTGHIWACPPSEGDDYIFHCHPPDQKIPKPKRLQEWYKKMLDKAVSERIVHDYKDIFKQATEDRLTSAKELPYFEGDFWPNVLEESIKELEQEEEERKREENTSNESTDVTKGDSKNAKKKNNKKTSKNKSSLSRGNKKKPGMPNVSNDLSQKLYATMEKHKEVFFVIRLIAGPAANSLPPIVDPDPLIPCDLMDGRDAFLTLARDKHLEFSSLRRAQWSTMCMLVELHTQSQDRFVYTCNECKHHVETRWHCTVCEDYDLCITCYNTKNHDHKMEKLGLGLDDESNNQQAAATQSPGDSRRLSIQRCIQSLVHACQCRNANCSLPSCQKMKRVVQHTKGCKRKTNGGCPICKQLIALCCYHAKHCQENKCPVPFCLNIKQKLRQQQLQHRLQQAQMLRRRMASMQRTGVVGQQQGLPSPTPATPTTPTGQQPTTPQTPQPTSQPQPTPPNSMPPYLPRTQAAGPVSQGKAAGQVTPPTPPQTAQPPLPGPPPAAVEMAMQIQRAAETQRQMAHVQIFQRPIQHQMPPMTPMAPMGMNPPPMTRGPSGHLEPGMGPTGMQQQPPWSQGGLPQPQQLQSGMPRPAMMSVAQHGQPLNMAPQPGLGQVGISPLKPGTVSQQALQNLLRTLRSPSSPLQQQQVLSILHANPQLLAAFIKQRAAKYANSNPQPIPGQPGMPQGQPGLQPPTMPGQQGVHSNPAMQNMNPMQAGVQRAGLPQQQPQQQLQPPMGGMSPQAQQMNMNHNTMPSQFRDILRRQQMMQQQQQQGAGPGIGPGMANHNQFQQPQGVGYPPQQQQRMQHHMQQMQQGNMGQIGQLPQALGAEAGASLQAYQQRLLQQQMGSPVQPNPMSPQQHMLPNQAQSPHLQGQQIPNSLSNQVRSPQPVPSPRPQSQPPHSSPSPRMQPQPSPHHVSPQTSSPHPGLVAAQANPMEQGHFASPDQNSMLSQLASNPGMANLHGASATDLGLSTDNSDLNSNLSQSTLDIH
CREB-binding protein/Histone acetyltransferase p300 (Homo sapiens), sequence (Q92793 whole entry, looked up): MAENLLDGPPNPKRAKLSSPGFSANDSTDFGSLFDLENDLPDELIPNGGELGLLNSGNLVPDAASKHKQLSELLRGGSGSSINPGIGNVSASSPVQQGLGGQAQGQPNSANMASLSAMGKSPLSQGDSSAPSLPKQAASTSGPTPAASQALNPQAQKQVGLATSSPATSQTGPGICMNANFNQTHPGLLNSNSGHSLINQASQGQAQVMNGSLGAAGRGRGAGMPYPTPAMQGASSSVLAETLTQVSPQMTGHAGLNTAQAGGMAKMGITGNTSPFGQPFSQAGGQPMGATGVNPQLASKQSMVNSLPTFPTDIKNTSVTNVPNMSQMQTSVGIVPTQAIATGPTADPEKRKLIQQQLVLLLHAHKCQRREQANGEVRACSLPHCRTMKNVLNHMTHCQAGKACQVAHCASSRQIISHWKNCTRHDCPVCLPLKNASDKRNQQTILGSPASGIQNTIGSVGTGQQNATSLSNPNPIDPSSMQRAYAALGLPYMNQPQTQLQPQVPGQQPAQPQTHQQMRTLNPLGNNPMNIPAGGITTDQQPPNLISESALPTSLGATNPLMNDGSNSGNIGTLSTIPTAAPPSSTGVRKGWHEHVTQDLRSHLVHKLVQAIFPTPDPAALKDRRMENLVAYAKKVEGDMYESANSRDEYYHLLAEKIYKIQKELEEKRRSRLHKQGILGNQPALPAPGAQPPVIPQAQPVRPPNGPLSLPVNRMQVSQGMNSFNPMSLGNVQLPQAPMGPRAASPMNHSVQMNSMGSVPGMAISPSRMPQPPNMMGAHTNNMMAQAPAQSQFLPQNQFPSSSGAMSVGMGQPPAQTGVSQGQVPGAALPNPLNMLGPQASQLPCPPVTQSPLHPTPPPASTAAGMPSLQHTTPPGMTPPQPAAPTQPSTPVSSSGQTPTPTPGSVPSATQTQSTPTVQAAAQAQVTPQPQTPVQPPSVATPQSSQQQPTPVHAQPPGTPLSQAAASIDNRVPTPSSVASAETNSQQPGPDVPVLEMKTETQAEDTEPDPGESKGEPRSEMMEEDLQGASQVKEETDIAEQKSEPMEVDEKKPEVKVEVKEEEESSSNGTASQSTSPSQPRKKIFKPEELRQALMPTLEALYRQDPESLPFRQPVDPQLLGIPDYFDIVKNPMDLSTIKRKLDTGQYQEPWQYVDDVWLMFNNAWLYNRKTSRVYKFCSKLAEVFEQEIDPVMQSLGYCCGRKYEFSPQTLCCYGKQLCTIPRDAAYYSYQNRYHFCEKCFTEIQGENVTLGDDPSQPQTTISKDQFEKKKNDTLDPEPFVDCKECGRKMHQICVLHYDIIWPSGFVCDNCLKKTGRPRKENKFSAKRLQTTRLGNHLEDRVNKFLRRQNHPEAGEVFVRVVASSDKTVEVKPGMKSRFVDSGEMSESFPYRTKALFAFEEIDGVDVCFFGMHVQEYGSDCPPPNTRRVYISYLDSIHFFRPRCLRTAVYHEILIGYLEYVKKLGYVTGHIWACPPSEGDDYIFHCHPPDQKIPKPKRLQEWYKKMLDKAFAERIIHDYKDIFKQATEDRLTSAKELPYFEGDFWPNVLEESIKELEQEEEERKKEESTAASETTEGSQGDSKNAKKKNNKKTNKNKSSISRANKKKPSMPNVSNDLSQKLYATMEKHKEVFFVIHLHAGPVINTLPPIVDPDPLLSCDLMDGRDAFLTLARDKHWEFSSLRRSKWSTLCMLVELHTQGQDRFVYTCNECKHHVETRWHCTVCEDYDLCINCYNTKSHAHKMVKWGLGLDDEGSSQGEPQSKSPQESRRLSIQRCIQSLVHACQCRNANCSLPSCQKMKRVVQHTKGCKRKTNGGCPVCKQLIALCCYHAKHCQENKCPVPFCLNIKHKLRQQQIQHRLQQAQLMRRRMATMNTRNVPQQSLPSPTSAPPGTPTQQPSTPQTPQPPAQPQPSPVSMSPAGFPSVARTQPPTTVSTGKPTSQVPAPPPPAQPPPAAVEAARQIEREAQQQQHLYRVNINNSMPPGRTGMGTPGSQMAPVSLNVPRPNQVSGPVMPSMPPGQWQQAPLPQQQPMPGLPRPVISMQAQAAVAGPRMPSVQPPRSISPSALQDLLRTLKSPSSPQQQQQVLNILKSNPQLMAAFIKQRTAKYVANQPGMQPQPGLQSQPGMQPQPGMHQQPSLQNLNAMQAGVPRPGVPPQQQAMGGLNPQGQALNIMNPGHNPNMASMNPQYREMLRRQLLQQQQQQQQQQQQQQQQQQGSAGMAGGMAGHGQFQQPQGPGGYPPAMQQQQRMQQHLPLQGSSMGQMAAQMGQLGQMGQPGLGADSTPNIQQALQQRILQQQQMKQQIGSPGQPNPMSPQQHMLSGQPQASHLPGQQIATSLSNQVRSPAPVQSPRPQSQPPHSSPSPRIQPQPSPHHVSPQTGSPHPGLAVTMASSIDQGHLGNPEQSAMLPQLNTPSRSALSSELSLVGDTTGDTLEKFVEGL

Consider `CNC(=O)Nc1ccc2c(c1)CCS21OC(=O)N(CC(=O)N(Cc2ccc(F)cc2)[C@@H](C)C(F)(F)F)C1=O` (stereo partly specified), for which the inhibition result in [1], in test [2], in test [4], in [5], in test [6] and in test [7] was “Active” in each case. Moreover, the inhibition entry in test [9], in test [10], in [11], in test [12], in test [13] and in test [14] was “Active” each time. Besides, the inhibition result in [17], in test [20] and in [21] was “Active” in each case. In addition, the result in test [3] and in test [18] was inactive. The inhibition result in test [8], in [15] and in test [16] was “inactive” each time. For the same compound, the outcome in test [19] was Active.
